In ChEMBL document CHEMBL4118021, “Studies of TAK1-centered polypharmacology with novel covalent TAK1 inhibitors” (Bioorg Med Chem, 2017):
Calls of active or inactive are those of the source. The calls are words filed in the database; no cut-off is given here.

What was measured:
[1] = target: T1, Mitogen-activated protein kinase kinase kinase 7 (Homo sapiens) (UniProt O43318); settings: 0.6 uM
T1 sequence (whole entry): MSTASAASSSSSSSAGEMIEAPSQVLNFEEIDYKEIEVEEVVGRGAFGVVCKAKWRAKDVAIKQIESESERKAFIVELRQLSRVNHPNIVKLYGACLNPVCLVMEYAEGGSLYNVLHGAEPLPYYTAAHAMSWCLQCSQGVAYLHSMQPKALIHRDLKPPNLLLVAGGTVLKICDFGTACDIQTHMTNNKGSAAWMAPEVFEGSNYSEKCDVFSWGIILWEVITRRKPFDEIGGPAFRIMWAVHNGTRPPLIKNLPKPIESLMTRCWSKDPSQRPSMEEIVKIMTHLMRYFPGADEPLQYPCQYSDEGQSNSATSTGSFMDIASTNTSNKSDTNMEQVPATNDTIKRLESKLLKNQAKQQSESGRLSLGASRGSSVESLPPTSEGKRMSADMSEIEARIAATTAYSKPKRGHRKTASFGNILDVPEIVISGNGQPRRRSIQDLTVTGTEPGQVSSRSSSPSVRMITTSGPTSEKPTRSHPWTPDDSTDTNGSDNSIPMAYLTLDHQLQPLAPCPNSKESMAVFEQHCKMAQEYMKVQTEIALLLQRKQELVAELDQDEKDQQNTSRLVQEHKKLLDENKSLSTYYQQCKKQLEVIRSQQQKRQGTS

[2] = target: Receptor tyrosine-protein kinase erbB-2 (Homo sapiens) (UniProt P04626); experiment: Inhibition of HER2/ErbB2 in human SKCO1 cells at 1 uM after 4 hrs using biotin labeled GIWIPDGENVKIPVAIKVLR probe by mass-spectrometric analysis relative to control; format: cell-based
Receptor tyrosine-protein kinase erbB-2 (Homo sapiens), sequence (P04626 whole entry): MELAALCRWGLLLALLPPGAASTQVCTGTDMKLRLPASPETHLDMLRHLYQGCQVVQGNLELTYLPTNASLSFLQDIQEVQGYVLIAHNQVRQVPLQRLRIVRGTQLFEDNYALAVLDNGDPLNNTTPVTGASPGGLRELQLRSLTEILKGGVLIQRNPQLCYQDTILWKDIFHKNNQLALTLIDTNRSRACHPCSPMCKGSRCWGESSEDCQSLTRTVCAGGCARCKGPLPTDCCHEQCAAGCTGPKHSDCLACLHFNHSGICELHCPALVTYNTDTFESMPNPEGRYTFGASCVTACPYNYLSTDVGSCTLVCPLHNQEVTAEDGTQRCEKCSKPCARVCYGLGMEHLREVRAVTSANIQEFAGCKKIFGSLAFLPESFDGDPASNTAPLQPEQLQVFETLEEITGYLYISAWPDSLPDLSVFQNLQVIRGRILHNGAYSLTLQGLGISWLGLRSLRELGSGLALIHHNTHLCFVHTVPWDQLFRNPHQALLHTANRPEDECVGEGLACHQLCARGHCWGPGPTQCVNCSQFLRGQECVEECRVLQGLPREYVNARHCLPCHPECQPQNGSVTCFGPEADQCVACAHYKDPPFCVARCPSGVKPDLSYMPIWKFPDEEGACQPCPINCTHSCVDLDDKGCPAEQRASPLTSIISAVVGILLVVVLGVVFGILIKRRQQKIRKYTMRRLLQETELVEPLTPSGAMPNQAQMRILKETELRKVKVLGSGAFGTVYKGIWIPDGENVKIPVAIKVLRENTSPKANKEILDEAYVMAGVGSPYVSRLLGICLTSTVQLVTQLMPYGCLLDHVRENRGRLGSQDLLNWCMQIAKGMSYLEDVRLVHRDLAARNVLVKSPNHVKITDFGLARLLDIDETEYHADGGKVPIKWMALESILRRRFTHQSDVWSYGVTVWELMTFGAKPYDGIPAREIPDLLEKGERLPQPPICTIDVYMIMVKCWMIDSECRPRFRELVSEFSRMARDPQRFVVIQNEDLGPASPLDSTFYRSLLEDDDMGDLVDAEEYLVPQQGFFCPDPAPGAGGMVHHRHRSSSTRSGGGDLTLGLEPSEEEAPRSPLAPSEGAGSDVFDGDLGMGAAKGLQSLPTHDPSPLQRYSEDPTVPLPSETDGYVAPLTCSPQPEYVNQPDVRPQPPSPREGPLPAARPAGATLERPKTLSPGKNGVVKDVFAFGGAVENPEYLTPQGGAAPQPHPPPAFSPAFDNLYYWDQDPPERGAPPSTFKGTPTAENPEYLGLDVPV

[3] = target: Serine/threonine-protein kinase Sgk3 (Homo sapiens) (UniProt Q96BR1); experiment: Inhibition of SGK3 in human SKCO1 cells at 1 uM after 4 hrs using biotin labeled FYAVKVLQK probe by mass-spectrometric analysis relative to control; format: cell-based
Serine/threonine-protein kinase Sgk3 (Homo sapiens), sequence (Q96BR1 whole entry): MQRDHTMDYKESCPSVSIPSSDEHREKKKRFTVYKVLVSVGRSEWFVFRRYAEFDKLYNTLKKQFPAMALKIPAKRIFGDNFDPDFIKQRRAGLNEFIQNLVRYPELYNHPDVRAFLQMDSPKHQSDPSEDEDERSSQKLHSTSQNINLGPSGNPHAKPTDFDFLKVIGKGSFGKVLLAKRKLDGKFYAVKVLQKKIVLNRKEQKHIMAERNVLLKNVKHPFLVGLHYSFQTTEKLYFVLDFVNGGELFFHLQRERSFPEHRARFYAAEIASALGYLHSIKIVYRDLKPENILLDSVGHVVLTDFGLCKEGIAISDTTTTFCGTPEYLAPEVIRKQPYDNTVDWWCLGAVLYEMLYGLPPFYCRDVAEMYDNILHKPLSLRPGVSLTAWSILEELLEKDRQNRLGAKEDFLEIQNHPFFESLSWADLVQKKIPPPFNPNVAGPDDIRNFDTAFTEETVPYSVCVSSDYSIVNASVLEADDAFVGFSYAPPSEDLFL

[4] = target: Serine/threonine-protein kinase Nek6 (Homo sapiens) (UniProt Q9HC98); experiment: Inhibition of NEK6 in human SKCO1 cells at 1 uM after 4 hrs using biotin labeled TVALKK probe by mass-spectrometric analysis relative to control; format: cell-based
[5] = target: Dual specificity mitogen-activated protein kinase kinase 2 (Homo sapiens) (UniProt P36507); experiment: Inhibition of MAP2K2 in human SKCO1 cells at 1 uM after 4 hrs using biotin labeled DVKPSNILVNSR probe by mass-spectrometric analysis relative to control; format: cell-based
Summary of the method: (§1)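 Live SK-CO-1 cells treated 4 h at 1 μM (DMSO control); cells lysed and lysates labeled with lysine-reactive ATP/ADP-biotin probe (KiNativ); probe-labeled kinase peptides quantified by mass spectrometry; inhibition expressed as percent reduction in probe-dependent recovery versus DMSO-treated cells.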

[6] = target: Tyrosine-protein kinase Fyn (Homo sapiens) (UniProt P06241); experiment: Inhibition of FYN in human SKCO1 cells at 1 uM after 4 hrs using biotin labeled QGAKFPIKWTAPEAALYGR probe by mass-spectrometric analysis relative to control; format: cell-based
Tyrosine-protein kinase Fyn (Homo sapiens), sequence (P06241 2-537 limits assumed): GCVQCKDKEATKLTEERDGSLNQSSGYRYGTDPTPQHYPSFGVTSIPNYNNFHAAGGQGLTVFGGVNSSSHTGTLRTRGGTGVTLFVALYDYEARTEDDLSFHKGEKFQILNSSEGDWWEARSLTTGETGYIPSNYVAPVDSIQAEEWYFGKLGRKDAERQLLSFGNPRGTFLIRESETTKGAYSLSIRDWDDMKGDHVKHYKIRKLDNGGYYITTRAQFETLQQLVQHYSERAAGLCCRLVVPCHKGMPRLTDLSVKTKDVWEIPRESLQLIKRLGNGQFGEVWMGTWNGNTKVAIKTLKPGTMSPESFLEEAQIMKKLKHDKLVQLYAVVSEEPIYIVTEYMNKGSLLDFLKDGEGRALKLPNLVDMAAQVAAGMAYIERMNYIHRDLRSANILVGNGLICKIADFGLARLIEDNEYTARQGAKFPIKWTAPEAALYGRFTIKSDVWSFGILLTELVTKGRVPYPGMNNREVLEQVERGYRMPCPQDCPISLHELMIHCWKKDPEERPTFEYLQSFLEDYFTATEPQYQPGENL

[7] = Antiproliferative activity against human URMC6 cells harboring wild type KRAS after 72 hrs by CellTiter-Glo assay; format: functional, cell-based
[8] = target: Ephrin type-B receptor 2 (Homo sapiens) (UniProt P29323); experiment: Inhibition of EphB2 in human SKCO1 cells at 1 uM after 4 hrs using biotin labeled FLEDDTSDPTYTSALGGKIPIR probe by mass-spectrometric analysis relative to control; format: cell-based
Ephrin type-B receptor 2 (Homo sapiens), sequence (P29323 whole entry): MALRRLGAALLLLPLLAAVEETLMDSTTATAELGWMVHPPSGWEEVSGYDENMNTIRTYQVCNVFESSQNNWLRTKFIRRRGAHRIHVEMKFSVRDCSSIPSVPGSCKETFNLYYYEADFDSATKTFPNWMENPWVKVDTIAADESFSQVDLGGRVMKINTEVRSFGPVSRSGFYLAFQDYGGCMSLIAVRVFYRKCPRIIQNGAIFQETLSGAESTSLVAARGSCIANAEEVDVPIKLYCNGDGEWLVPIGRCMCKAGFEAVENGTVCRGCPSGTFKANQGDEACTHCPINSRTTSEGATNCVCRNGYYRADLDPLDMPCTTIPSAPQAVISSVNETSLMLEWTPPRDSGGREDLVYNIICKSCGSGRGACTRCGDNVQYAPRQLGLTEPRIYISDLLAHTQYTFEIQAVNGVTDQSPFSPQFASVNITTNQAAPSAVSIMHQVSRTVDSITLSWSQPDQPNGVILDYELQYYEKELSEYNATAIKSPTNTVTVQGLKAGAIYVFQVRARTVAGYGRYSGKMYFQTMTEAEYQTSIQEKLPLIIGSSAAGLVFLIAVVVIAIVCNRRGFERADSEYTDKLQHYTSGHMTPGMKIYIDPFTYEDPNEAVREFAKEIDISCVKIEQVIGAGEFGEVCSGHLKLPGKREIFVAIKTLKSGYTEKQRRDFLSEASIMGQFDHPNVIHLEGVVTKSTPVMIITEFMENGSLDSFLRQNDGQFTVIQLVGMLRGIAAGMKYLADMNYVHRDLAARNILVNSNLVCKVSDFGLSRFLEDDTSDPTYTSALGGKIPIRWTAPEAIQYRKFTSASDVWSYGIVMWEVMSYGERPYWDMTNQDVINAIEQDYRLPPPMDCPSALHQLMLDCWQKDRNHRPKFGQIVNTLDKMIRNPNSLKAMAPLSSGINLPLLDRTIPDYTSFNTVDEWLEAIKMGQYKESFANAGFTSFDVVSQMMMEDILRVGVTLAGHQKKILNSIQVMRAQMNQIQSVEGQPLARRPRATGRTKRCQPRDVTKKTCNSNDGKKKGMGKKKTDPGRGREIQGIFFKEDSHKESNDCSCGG

[9] = target: Wee1-like protein kinase (Homo sapiens) (UniProt P30291); experiment: Inhibition of Wee1 in human SKCO1 cells at 1 uM after 4 hrs using biotin labeled YIHSMSLVHMDIKPSNIFISR probe by mass-spectrometric analysis relative to control; format: cell-based
Summary of the method: as §1

SW-620 = experiment: Antiproliferative activity against human SW620 cells harboring KRAS G12V mutant after 72 hrs by CellTiter-Glo assay; format: functional, cell-based; settings: SW-620, 72 h
[10] = target: Proto-oncogene tyrosine-protein kinase Src (Homo sapiens) (UniProt P12931); experiment: Inhibition of SRC in human SKCO1 cells at 1 uM after 4 hrs using biotin labeled QGAKFPIKWTAPEAALYGR probe by mass-spectrometric analysis relative to control; format: cell-based
Proto-oncogene tyrosine-protein kinase Src (Homo sapiens), sequence (P12931 2-536 limits assumed): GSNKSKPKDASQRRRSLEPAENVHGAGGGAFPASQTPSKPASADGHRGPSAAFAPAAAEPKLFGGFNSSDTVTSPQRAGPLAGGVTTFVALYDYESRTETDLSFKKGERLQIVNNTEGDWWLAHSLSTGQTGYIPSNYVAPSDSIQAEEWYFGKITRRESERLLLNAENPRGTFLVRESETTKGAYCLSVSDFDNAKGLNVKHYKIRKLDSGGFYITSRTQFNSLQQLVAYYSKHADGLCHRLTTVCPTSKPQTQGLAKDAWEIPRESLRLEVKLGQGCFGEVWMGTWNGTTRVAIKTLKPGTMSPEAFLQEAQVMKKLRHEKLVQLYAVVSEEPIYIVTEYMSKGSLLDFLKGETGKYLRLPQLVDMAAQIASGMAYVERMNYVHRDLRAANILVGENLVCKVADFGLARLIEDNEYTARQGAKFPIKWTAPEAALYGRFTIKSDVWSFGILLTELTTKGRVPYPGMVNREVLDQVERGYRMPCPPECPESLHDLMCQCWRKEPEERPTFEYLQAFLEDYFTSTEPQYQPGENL

[11] = target: Serine/threonine-protein kinase A-Raf (Homo sapiens) (UniProt P10398); experiment: Inhibition of ARAF in human SKCO1 cells at 1 uM after 4 hrs using biotin labeled DLKSNNIFLHEGLTVK probe by mass-spectrometric analysis relative to control; format: cell-based
[12] = Antiproliferative activity against human SW156 cells harboring wild type KRAS after 72 hrs by CellTiter-Glo assay; format: functional, cell-based
[13] = target: Serine/threonine-protein kinase Nek7 (Homo sapiens) (UniProt Q8TDX7); experiment: Inhibition of NEK7 in human SKCO1 cells at 1 uM after 4 hrs using biotin labeled DIKPANVFITATGVVK probe by mass-spectrometric analysis relative to control; format: cell-based
Serine/threonine-protein kinase Nek7 (Homo sapiens), sequence (Q8TDX7 whole entry, looked up): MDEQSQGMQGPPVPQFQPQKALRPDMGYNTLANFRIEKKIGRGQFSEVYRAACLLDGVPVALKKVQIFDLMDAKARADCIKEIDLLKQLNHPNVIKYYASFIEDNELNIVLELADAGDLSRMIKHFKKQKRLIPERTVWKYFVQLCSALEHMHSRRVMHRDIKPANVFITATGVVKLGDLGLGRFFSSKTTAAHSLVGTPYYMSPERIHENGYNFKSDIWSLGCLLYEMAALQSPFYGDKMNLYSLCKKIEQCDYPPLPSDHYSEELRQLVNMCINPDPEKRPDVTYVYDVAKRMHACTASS

NCI-H23 = experiment: Antiproliferative activity against human NCI-H23 cells harboring KRAS G12C mutant after 72 hrs by CellTiter-Glo assay; format: functional, cell-based
Summary of the method: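 NCI-H23 or NCI-H358 cells seeded at 2000 cells/well and grown 48 h before drug. Varying doses were added and cells incubated 72 h. Viability was read as CellTiter-Glo luminescence, and growth-inhibition IC50 was calculated from dose-response curves.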

[14] = target: Ribosomal protein S6 kinase alpha-1 (Homo sapiens) (UniProt Q15418); experiment: Inhibition of RSK1 domain2 in human SKCO1 cells at 1 uM after 4 hrs using biotin labeled DLKPSNILYVDESGNPECLR probe by mass-spectrometric analysis relative to control; format: cell-based
[15] = target: Tyrosine-protein kinase Lck (Homo sapiens) (UniProt P06239); experiment: Inhibition of LCK in human SKCO1 cells at 1 uM after 4 hrs using biotin labeled EGAKFPIKWTAPEAINYGTFTIK probe by mass-spectrometric analysis relative to control; format: cell-based
[16] = target: Mitogen-activated protein kinase 8 (Homo sapiens) (UniProt P45983); experiment: Inhibition of JNK1 in human SKCO1 cells at 1 uM after 4 hrs using biotin labeled DLKPSNIVVK probe by mass-spectrometric analysis relative to control; format: cell-based
U-937 = experiment: Antiproliferative activity against human U937 cells at […] to […] nM after 72 hrs by CellTiter-Glo assay; format: functional, cell-based
[17] = target: Mitogen-activated protein kinase 10 (Homo sapiens) (UniProt P53779); experiment: Inhibition of JNK3 in human SKCO1 cells at 1 uM after 4 hrs using biotin labeled DLKPSNIVVK probe by mass-spectrometric analysis relative to control; format: cell-based
Mitogen-activated protein kinase 10 (Homo sapiens), sequence (P53779 whole entry): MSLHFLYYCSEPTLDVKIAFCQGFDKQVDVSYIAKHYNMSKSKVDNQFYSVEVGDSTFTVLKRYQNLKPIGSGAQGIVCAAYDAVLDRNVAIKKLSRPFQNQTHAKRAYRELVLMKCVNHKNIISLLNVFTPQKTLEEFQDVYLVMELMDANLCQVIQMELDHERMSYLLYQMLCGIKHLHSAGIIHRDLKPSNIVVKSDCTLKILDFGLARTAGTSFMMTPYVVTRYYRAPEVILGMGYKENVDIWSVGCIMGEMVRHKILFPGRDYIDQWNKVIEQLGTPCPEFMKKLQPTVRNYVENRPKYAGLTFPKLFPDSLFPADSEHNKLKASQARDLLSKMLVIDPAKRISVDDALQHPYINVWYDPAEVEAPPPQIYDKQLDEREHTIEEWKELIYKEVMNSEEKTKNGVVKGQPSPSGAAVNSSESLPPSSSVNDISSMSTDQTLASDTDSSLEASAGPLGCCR

[18] = target: Mitogen-activated protein kinase 14 (Homo sapiens) (UniProt Q16539); experiment: Inhibition of p38a in human SKCO1 cells at 1 uM after 4 hrs using biotin labeled DLKPSNLAVNEDCELK probe by mass-spectrometric analysis relative to control; format: cell-based
Mitogen-activated protein kinase 14 (Homo sapiens), sequence (Q16539 whole entry): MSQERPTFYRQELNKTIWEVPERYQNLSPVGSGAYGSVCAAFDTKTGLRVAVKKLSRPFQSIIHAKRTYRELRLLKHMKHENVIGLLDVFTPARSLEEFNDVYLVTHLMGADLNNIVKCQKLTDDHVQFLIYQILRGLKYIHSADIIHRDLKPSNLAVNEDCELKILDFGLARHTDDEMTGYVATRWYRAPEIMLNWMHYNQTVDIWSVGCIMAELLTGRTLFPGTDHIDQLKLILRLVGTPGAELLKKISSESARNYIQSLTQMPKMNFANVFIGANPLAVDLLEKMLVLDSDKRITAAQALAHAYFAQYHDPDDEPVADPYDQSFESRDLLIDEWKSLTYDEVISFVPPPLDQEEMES
Summary of the method: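 Live SK-CO-1 cells exposed to compound at 1 μM or DMSO for 4 h (KiNativ). Lysates then labeled with lysine-reactive ATP/ADP-biotin probe, and probe-labeled kinase peptides quantified by mass spectrometry. Percent inhibition of probe-dependent recovery calculated relative to DMSO-treated cells.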

Row | Compound | inhibition [1] | inhibition [2] [%] | inhibition [3] [%] | inhibition [4] [%] | inhibition [5] [%] | inhibition [6] [%] | IC50 [7] [nM] | inhibition [8] [%] | inhibition [9] [%] | IC50 (SW-620) [nM] | inhibition [10] [%] | inhibition [11] [%] | IC50 [12] [nM] | inhibition [13] [%] | inhibition [14] [%] | inhibition [15] [%] | inhibition [16] [%] | Activity (U-937) | inhibition [17] [%] | inhibition [18] [%] | other results
1 | COc1cc(O)c2c(c1)/C=C/C[C@H](O)[C@H](O)C(=O)/C=C\C[C@H](C)OC2=O | Active | 14.5 | -1.4 | -9.7 | 95 | 8.5 | 1450 | 24.2 | 3 | 2540 | 8.5 | 85.5 | 2020 | 4.9 | 6.4 | – | – | – | – | – | IC50 (NCI-H23; NCI-H23, 72 h): 1000 nM
2 | C=CC(=O)Nc1ccccc1Oc1nc(Nc2cnn(CCOC)c2)ncc1Cl | – | -2.2 | – | -9.9 | 7.9 | -0.9 | 2620 | 13.7 | – | 506 | -0.9 | – | 3020 | -0.4 | 12.8 | -2.7 | 0.8 | Active | 0.8 | -3.3 | –
3 | C=CC(=O)Nc1ccccc1Nc1nc(Nc2ccc(N3CCN(C)CC3)cc2)ncc1Cl | Active | – | -2.7 | – | – | – | – | – | 79 | – | – | 57 | – | – | – | 0 | 70 | Active | 70 | -7.7 | Activity (NCI-H23): Active
